Source: PubChem BioAssay (several laboratories)
TLR4 MyD88 comp: inhibitors of TLR4-MyD88 association in cells, primary screen, cell-based, HeLa CL3-4, BLA complementation, FRET ratio. actives 0.18% (n = 200,000). inhibition, % at 8.4 µM. AID 861, 2007. Toll-like receptor 4 (Homo sapiens) + Myeloid differentiation primary response protein …. HeLa CL3-4 TLR4/MyD88 BLA complementation; in the data active = inhibition above about 25%
Target sequence (O00206 whole entry, looked up): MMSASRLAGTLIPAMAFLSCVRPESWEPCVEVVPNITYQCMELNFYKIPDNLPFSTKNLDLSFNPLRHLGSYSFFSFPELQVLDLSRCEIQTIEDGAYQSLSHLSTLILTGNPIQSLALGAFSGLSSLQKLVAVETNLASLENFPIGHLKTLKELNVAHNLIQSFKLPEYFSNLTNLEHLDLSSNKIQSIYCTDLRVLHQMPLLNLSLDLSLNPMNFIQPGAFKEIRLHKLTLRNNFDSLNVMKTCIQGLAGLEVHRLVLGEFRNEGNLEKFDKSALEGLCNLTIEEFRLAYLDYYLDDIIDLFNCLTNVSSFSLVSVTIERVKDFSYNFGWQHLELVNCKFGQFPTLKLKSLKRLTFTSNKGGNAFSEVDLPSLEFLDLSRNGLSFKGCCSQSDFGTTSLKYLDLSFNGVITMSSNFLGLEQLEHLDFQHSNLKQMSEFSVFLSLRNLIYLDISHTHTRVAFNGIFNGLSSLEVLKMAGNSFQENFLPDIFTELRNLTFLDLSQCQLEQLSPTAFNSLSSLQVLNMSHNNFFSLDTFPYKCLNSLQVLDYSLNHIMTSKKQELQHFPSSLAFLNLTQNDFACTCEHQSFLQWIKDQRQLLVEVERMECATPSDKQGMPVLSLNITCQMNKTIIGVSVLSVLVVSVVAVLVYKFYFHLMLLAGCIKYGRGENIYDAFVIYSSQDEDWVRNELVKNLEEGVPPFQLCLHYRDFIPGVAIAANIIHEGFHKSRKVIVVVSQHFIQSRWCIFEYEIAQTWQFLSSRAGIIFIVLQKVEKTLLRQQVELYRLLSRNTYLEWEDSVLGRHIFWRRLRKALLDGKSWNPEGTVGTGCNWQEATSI
Target sequence (Q99836 whole entry, looked up): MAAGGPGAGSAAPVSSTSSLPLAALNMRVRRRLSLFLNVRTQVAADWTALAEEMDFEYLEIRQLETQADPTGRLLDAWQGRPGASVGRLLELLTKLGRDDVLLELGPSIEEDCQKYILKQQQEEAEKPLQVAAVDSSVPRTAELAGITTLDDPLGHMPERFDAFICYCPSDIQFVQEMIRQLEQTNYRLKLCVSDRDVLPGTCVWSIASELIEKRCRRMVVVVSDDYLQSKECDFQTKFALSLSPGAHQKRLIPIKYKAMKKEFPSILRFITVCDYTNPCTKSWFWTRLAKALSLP
MC4R antagonist: MC4R antagonists of cAMP signaling, primary screen, cell-based, TR-FRET, antagonist arm of biased-ligand search; inhibition, % at 6.5 µM; actives 0.48% (n = 360,000); Melanocortin receptor 4 (Homo sapiens), P32245; AID 540295, 2011; MC4R-expressing cells, MTII-stimulated cAMP, LANCE TR-FRET;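 active = inhibition above its plate's cutoff, the mean of tested wells on that plate plus 3 SD, cut at about 29% in these data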
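system = U2OS cells with stable human MC4R expression | also added = Melanotan II challenge after compound preincubation | dosing = one concentration, 6.5 µM nominal | incubation = compound 30 min, challenge 1 h, detection 1 h | measured by = TR-FRET with Eu-cAMP and labeled anti-cAMP, 671 nm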
NTR1 agonist: agonists of human NTR1, primary screen, imaging, U2OS cells, beta-arrestin-GFP, high content; Neurotensin receptor type 1 (Homo sapiens), P30989; NTR1-U2OS beta-arrestin-GFP spot imaging, agonist mode; activation, % at 20 µM; actives 0.17% (n = 330,000);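 active = activation at or above 40% of the spot to cytoplasm intensity ratio, with at least 20 cells analyzed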
NOD2-RIPK2 inh: NOD2-RIPK2 binding disruptors in cells, primary screen, fluorescence, CHO cells, BLA complementation; Receptor-interacting serine/threonine-protein kinase 2 (Homo sapiens), O43353; CCF4 ratio; inhibition, % at 4.98 µM; actives 0.38% (n = 360,000); in the data active = inhibition above about 21%
MC4R barr agon: MC4R agonists recruiting beta-arrestin, primary screen, cell-based, luminescence, agonist arm of biased-ligand search. activation, % at 8.9 µM. actives 0.98% (n = 360,000). U2OS MC4R beta-arrestin complementation; percent of melanotan II response, DMSO zero. AID 540308, 2011. Melanocortin receptor 4 (Homo sapiens), P32245;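 active = activation above a per-plate cutoff, the mean activation of sample wells on that plate plus 3 SD, cut at about 8% in these data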
TLR9-MyD88 block: inhibitors of TLR9-MyD88 association in cells, primary screen, cell-based, CHO, BLA complementation, fluorescence | Toll-like receptor 9 (Homo sapiens) + Myeloid differentiation primary response protein … | CCF4 FRET ratio | inhibition, % at 4.98 µM | actives 0.21% (n = 340,000);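 active = inhibition above the mean over all tested compounds plus 3 SD, cut at about 21% in these data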
Numbers stand for hits; 0 = inactive; - = no result shown. Rows were chosen to be rich in hits. Some 1.9% of all compounds tested hit in one or more screens of this group.

SMILES | TLR4 MyD88 comp | MC4R antagonist | NTR1 agonist | NOD2-RIPK2 inh | MC4R barr agon | TLR9-MyD88 block
CCN(CC)c1ncnc2c1cnn2Cc1ccc(Cl)cc1 | 0 | 0 | 0 | 0 | 0 | 0
S=C(Nc1ccc(Cl)c(Cl)c1)NC1CCN(Cc2ccccc2)CC1 | 0 | 0 | 0 | 0 | 22 | 0
O=C1Nc2ccccc2C1(c1ccccc1)c1ccccc1 | 0 | 0 | 0 | 0 | 36.9 | 0
CC1CCN(S(=O)(=O)c2ccc(C(=O)N3CCCC(C(F)(F)F)C3)cc2)CC1 (stereo not drawn) | - | 0 | 0 | 0 | 0 | 0
CCN1C(=O)c2cccc3c(S(=O)(=O)N4CCCC4C(=O)O)ccc1c23 (stereo not drawn) | - | 0 | 0 | 0 | 0 | 0
CC(=O)/C(=N\Nc1ccccc1)Sc1cccc2cccnc12 | 0 | 0 | 0 | 0 | 0 | 0
CCOC(=O)c1c(C)oc2ccc(OC(=O)c3cccs3)cc12 | 0 | 0 | 0 | 0 | 0 | 0
COC(=O)C1=C(C(=O)OC)SC2(S1)C(C(=O)OC)=C(C(=O)OC)SC1=C2c2cc(C)ccc2NC1(C)C | 0 | 53 | 0 | 0 | 0 | 0
CCOc1cc(Br)cc(/C=C2\SC(=Nc3ccccc3)NC2=O)c1O | - | 0 | 0 | 0 | 10.2 | 0
CC1(Oc2cccc(F)c2)CCN(Cc2ccc(-c3ccccn3)cc2)C1 (stereo not drawn) | - | 0 | - | 0 | 8.6 | -
Fc1ccc2[nH]c3c(N4CCN(c5ccccc5)CC4)ncnc3c2c1 | 0 | 0 | 41 | 0 | 0 | 0
Cc1cc(C)c(OCC(=O)OC(C)C(=O)NCc2ccccc2)c(C)c1 (stereo not drawn) | - | 0 | 0 | 0 | 0 | 0
CCn1c2ccccc2c2cc(NC(=O)CSc3nnnn3-c3ccccc3)ccc21 | 0 | 0 | 0 | 0 | 8.7 | 0
O=C(NCc1nnc(SCC(=O)N2CCOCC2)o1)c1c(F)cccc1F | - | 0 | 0 | 0 | 0 | 0
Cc1ccccc1/C=N/Nc1ccnc2cc(Cl)ccc12 | 0 | 0 | - | 0 | 8.5 | 0
Cc1nn(Cc2ccccc2Cl)c(C)c1NC(=O)c1cc(-c2ccc(F)cc2)on1 | 0 | 0 | 0 | 0 | 8.9 | 0
CC1=C(C(=O)N2CCCCCC2)CC(CC(=O)NC2CCCCC2)C(=O)N1CCC1=CCCCC1 (stereo not drawn) | - | - | - | 0 | - | -
Fc1ccc(Br)cc1C1C=C(c2cccnc2)Nc2ncnn21 (stereo not drawn) | 0 | 0 | - | 49 | 0 | 24
Cc1cc2nc(/C=C/c3cccnc3)[nH]c2cc1C | - | 0 | 0 | 0 | 0 | 0
Cc1c(/C=N/n2cnnc2)c2ccccc2n1CCOc1ccc(Cl)cc1 | 0 | 0 | 0 | 0 | 0 | 0
Cc1ccc(C(=O)/C=C/c2c[nH]c3ccccc23)cc1 | 0 | 0 | 0 | 25.2 | 0 | 0
O=C(Nc1ccc(N=Nc2ccccc2)cc1)c1ccccc1Cl | 0 | 0 | 0 | 0 | 9.5 | 0
Cc1cc(NC(=O)c2ccc(COc3ccc(Cl)c(C)c3)o2)no1 | 0 | 0 | 0 | 0 | 9.4 | 0
CC1=CC(=O)C(C(C)C)=CC1=NC(=O)c1ccc(C)cc1 | 0 | 51.4 | 0 | 0 | 0 | 0
COc1ccc(C(=O)c2sc(Nc3ccccc3)c(C(=O)Nc3ccc(OC)c(OC)c3)c2N)cc1 | 0 | 0 | 0 | 0 | 0 | 0
SMILES | TLR4 MyD88 comp | MC4R antagonist | NTR1 agonist | NOD2-RIPK2 inh | MC4R barr agon | TLR9-MyD88 block
O=C(/C=C/c1ccccc1)c1ccccc1 | 0 | 0 | 0 | 0 | 0 | 0
CCC(C(=O)N1CCOCC1)n1nc(C)c2c(C)n(-c3ccccc3)nc2c1=O (stereo not drawn) | - | 0 | 0 | 0 | 0 | 0
COc1ccc(-n2nc(C(=O)NCC(=O)NC(C)C)c3ccccc3c2=O)cc1Cl | - | 0 | 0 | 0 | 0 | 0
O=C(NCCCn1ccnc1)c1cccc(Br)c1 | - | 0 | 0 | 0 | 0 | 0
Cc1cc(NC(=O)CSc2nnc(-c3c[nH]c4ccccc34)n2-c2ccc(Cl)cc2)no1 | 0 | 0 | 0 | 0 | 12.5 | 0
COc1ccc(OC)c(NC(=O)COC(=O)[C@H](Cc2ccccc2)NC(=O)c2ccco2)c1 | - | 0 | 0 | 0 | 0 | 0
O=C(/C=C/c1ccncc1)c1ccc(NC(=O)c2ccccc2F)cc1 | 0 | 0 | - | 64 | 0 | 25
COc1ccc(-c2nnc3sc(COc4ccc(C)cc4)nn23)cc1 | 0 | 29 | 0 | 0 | 0 | 0
O=C(COc1ccccc1)N[C@@H]1c2ccccc2CC[C@@H]1OCc1ccccc1 | - | 0 | 0 | 0 | 8.4 | 0
Cn1cc([N+](=O)[O-])c(C(=O)Nc2ccc(-c3nc4ccccc4o3)cc2)n1 | - | 0 | 0 | 0 | 13 | 0
Cc1ccc(Sc2c(C)nn(C(=O)c3cccc(S(=O)(=O)N4CCOCC4)c3)c2C)cc1 | 0 | 0 | 0 | 0 | 9.2 | 0
CCc1ccc(NC(=O)Cn2nc(C(F)(F)F)c3c2CCC3)cc1 | 0 | 0 | 0 | 0 | 9.2 | 0
Cc1ccc(NC(=O)CN2C(=O)C3CC=C(Cl)CC3C2=O)cc1 (stereo not drawn) | - | 0 | 0 | 0 | 0 | 0
Cc1cc(C)c2nc(N(CCCN(C)C)C(=O)c3ccc4c(c3)OCCO4)sc2c1 | - | 0 | 0 | 0 | 8.4 | 0
COc1ccc2c(c1OC)c(=O)n1c3ccc(OC(C)C(=O)NCCN4CCOCC4)cc3c3ccnc2c31 (stereo not drawn) | - | 0 | 0 | 0 | 0 | 0
COc1ccc(S(=O)(=O)NCC(c2ccc3c(c2)OCO3)N2CCN(c3ccccc3)CC2)cc1 (stereo not drawn) | - | 0 | 0 | 0 | 0 | 0
S=C(NCc1ccc(Cl)cc1Cl)Nc1ccccc1 | 0 | 0 | 0 | 0 | 8.9 | 0
Cc1cc(-n2c(SCC(=O)Nc3ccc(Br)cc3)nc3n[nH]c(C)c3c2=N)ccc1Cl | - | 0 | 0 | 0 | 19.0 | 0
CCOc1ccc(NC(=O)CSCC(=O)O)cc1 | 0 | 0 | 0 | 0 | 0 | 0
CCCCCCCCOC(=O)CCc1c(C)[nH]c(=S)[nH]c1=O | 0 | 0 | 0 | 0 | 9.0 | 0
CCn1c(C)nc2cc(C(=O)NN=C(C)c3ccc(C#N)cc3)ccc21 | - | 0 | 0 | 0 | 0 | 0
CC1(NC(=S)Nc2ccccc2)CCS(=O)(=O)C1 (stereo not drawn) | - | 0 | 0 | 0 | 9.1 | -
COc1ccccc1C(=O)NC(=S)Nc1ccc(Cc2ccncc2)cc1 | - | 0 | 0 | 0 | 12.9 | 0
CCOc1cc(C2c3c(oc4ccccc4c3=O)C(=O)N2c2nccs2)ccc1O (stereo not drawn) | - | 0 | 0 | 0 | 9.5 | 0
CC(=O)Nc1cc(-c2ccc(S(C)(=O)=O)cc2)cn2c(-c3ccc(F)cc3)cnc12 | - | 0 | - | 0 | 0 | -
